Screens deposited in PubChem by several laboratories.
HCV core dimer – blocks dimerization of HCV core protein; TR-FRET GST/Flag-core106 dimerization, 1536-well; inhibition, % at 5 µM; hit rate 0.33% among 300,000;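 active = inhibition above the mean of all tested compounds plus 3 SD, set per screening campaign, cut at about 45% in these data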
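Assay system: GST-tagged and Flag-tagged HCV core protein residues 1-106 / Times: compound-protein-antibody incubation 4 h at 22.5 °C / Signal: time-resolved FRET, ex 340 nm, em 617 and 671 nm / Evaluation: % inhibition based on acceptor/donor emission ratio / Benchmarks: wells lacking GST-core106 and wells with excess unlabelled core106 / Repeats: singlicate, one well per compound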
AI-2 QS mod – modulators of Vibrio harveyi AI-2 quorum sensing system | hit rate 0.4% among 300,000 | activity change, % at 7.5 µM | Vibrio harveyi JMH597 AI-2 luminescence/OD600 ratio, 9 h; stronger effect = lower value; strain lacks LuxN and CqsS sensors; 0 = neutral-control median; in the data active = activity change below about -75%, passing the limit was not always enough; inconclusive = no clear call, values can overlap the other calls;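 also: luminescence divided by OD600 gain over 9 h not by final OD600 alone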
HSF1 inh – HSF1 inhibition | hit rate 0.77% among 300,000 | activity change, negative = inhibition, % at 7.5 µM (by protocol) | NIH3T3-HGL HSE-luciferase, MG132-induced, luminescence 8 h; stronger effect = lower value;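 active = more than half of replicate wells show activity change below -50%, luminescence cut by over half; inconclusive = some wells, but at most half, below -50%; inactive = no replicate well below -50%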;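 also: luciferase reports HSF-1 transcriptional activity via heat shock element; 0% = median of DMSO wells and -100% = zero luminescence signal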
ALR H2O2 inh – blocks human ALR sulfhydryl oxidase activity | P55789 | purified ALR, DTT oxidation, H2O2 HRP-luminol luminescence | inhibition, % (concentration not given with the values) | hit rate 3.8% among 290,000;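 active = mean replicate inhibition above about 79%, with every replicate also reaching it, limit read from the data; inconclusive = only one of the two criteria met; inactive = mean below limit and not every replicate reaching it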
Target sequence (P55789 whole entry, looked up): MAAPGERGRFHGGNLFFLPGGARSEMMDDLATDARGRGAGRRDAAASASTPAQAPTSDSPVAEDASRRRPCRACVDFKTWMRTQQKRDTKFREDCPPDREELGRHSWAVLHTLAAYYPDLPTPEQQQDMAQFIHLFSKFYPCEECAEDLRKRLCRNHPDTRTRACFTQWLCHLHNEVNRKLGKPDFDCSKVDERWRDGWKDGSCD
HSF-1 act – increases HSF-1 driven luciferase reporter signal; NIH3T3-HGL HSF-1 luciferase reporter, MG132, 8 h; 100% = twice DMSO control signal; hit rate 1.7% among 300,000; AID 504408; activation, % at 9 µM;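 active = mean replicate activation of at least 50% with a set share of replicates each reaching 50%; inconclusive = only one of those two conditions met; inactive = mean below 50% and too few replicates reaching it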;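 also: 0% = median of the neutral control wells and 100% = twice that signal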
PHOSPHO1 block – PHOSPHO1 (human) inhibition. inhibition, % at 13.3 µM. hit rate 1.1% among 290,000. Q8TCT1. recombinant PHOSPHO1, absorbance phosphatase assay; in the data active = inhibition above about 60%
Target sequence (Q8TCT1 whole entry, looked up): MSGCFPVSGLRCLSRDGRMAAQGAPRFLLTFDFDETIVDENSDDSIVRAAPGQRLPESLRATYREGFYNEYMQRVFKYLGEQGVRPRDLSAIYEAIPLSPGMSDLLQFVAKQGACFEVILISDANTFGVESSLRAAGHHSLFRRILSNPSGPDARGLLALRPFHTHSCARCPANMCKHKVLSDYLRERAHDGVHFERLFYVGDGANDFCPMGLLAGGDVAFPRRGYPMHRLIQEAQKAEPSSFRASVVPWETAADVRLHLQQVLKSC
* hit, by the source's call; ? = inconclusive; . = no result given. Hits are enriched below; roughly 6.8% of the tested compounds scored in any of these assays.

SMILES | HCV core dimer | AI-2 QS mod | HSF1 inh | ALR H2O2 inh | HSF-1 act | PHOSPHO1 block
CCc1cc(C(=O)c2ccccc2)c(N)s1 | -2 | -6 | 4 | 99* | -6 | 45
C=CCn1c(SCC(=O)O)nnc1-c1ccc(C(C)(C)C)cc1 | 4 | 6 | -6 | 32 | 3 | 94*
Cc1cccc(-c2nc(CSCC(=O)N3CCN(Cc4ccc5c(c4)OCO5)CC3)c(C)o2)c1 | 9 | 12 | 14 | 98* | 23 | 4
Cc1ccc(SC(=O)COc2ccccc2C)cc1 | -7 | 26 | 4 | 99* | -10 | 13
Cc1ccc(NC(=O)C(=O)NCc2ccc(/C=C(/C#N)C(=O)NCc3cccnc3)o2)cc1C | 5 | 10 | 0 | -9 | -8 | -7
CCN1C(=O)/C(=C/c2ccc(N3CCCC3)cc2)NC1=S | -38 | 6 | 3 | 97* | 8 | -15
Cc1ccc(S(=O)(=O)N/N=C/c2ccc(O)c(O)c2)cc1[N+](=O)[O-] | -4 | 23 | 4 | 99* | 19 | -27
COc1nc(NCC(C)C)nc(Oc2ccc(=O)n(-c3ccccc3)n2)n1 | 12 | 28 | 6 | 79* | 11 | -9
COCCOC(=O)/C(=C/c1ccc(OC(=O)c2ccccc2)cc1)C(C)=O | -5 | 11 | 10 | 95* | 14 | -10
CC(=O)OCC12COC3c4ccccc4OC(C)(CC1C)C3C2C (stereo not drawn) | 3 | 4 | -8 | -9 | -7 | 15
CCOC(=O)N1CCN(C(=O)CSCC(=O)Nc2nc(-c3cccs3)cs2)CC1 | 0 | 9 | 10 | 90* | -13 | -5
COc1ccccc1CC(=O)N(Cc1ccccc1)c1ccc(C)cc1 | -1 | 41 | 5 | 4 | 0 | 32
CCOc1ccc(C2(C)NC(=O)N(CCN(C)C)C2=O)cc1 (stereo not drawn) | 5 | 10 | -4 | -12 | 9 | 29
CC1CCCCC1NC(=O)C1CCC(CNS(=O)(=O)c2ccccc2)CC1 (stereo not drawn) | 0 | 18 | 2 | -5 | 21 | 23
c1ccc(Nc2nc(CSc3ncn[nH]3)cs2)cc1 | 5 | 14 | 6 | 94* | 24 | -4
O=C(O)[C@H](Cc1ccccc1)NC(=O)N1CCN(c2ccc(F)cc2)CC1 | 2 | 23 | 1 | 98* | -8 | 36
CCNC(=S)N/N=C/c1ccc(-c2ccccc2)o1 | -14 | -3 | 49 | 0 | 81* | 3
COc1ccc(C(=O)CSc2nnc(CCc3ccccc3)n2-c2ccccc2)cc1 | 11 | 6 | 2 | 1 | -2 | 79*
Cn1c(SCC(=O)N2c3ccccc3Sc3ccccc32)nc2ccccc21 | 21 | 13 | -7 | . | 7 | -12
C/C(=N\NC(=O)OC(C)(C)C)c1ccccc1Br | 2 | 15 | 9 | . | 27 | 46
CCOC(=O)CSc1nc2c(sc(=S)n2Cc2ccco2)c(=O)n1-c1ccc(F)cc1 | 12 | 28 | 41 | -3 | 80* | -23
Cc1cccc(NNC(=O)C(=O)NNc2cccc(C)c2)c1 | 2 | 33 | -4 | 98* | 4 | 47
CCCn1c(=O)c(C(=O)NCCc2ccc(OC)cc2)c(O)c2ccccc21 | . | -9 | -9 | -9 | -9 | 34
CN1CCN(C(=O)C2=C[C@H](C3CC3)C[C@H](OCc3ccc(CO)cc3)O2)CC1 | 5 | 10 | 0 | -31 | 13 | .
O=C(COC(=O)CCC(=O)c1ccc(F)cc1)Nc1ccccc1 | 1 | 38 | 1 | 7 | 0 | 7
SMILES | HCV core dimer | AI-2 QS mod | HSF1 inh | ALR H2O2 inh | HSF-1 act | PHOSPHO1 block
C=CCNC(=O)CC1Nc2c3ccccc3nc(=S)n2C1=O (stereo not drawn) | -5 | 20 | -7 | 95* | 0 | 42
Cc1nn(-c2nc3ccccc3[nH]2)c(N)c1-c1ccccc1 | 0 | 0 | 45 | 4 | 71* | 5
COc1cc(/C=N\NC(=O)c2ccc(Cn3cc(Br)c([N+](=O)[O-])n3)o2)cc(OC)c1O | -30 | 31 | -3 | 100* | 21 | 12
Cc1noc(C)c1COc1ccc(C(=O)NCc2cccs2)cc1 | . | . | . | 0 | . | .
Cc1cc(O)c(C=Nc2ccc(N3CCOCC3)cc2)c(C)c1Cl | 12 | 22 | ? | 60 | -58 | 41
O=C(COc1ccccc1Cl)N1CCc2ccccc21 | . | 9 | 57 | . | 74* | 18
COc1ccc(/C(N)=N/OC(=O)CCc2ccccc2)cc1 | 3 | ? | 34 | -13 | 55* | 3
CCCCc1cc(C(=O)Cc2ccccn2)c(O)cc1O | 0 | 11 | 10 | 3 | 3 | 7
COc1ccc(C2c3[nH]c4ccccc4c3C[C@H]3C(=O)N(C)CC(=O)N23)cc1OC (stereo partly drawn) | 2 | 11 | 6 | 98* | -5 | .
COC(=O)C(NNc1ccccc1)(NC(=O)c1cccc(F)c1)C(F)(F)F (stereo not drawn) | -1 | 16 | -6 | 57 | -24 | 99*
Cc1nnc(NC(=O)CCN2C(=O)/C(=C\c3ccccc3)SC2=S)s1 | -2 | 10 | -7 | 2 | -5 | 28
CC1(C)CC(=O)C(C=Nc2cccnc2)=C(O)C1 | -4 | 22 | 79 | . | 133* | -30
Clc1cccc(Nc2ncnc3c2cnn3-c2ccccc2)c1 | 11 | 1 | 21 | 13 | 47 | 1
CC(=O)Nc1nc(-c2ccc3c(c2)OCO3)cs1 | -4 | 16 | 3 | -4 | 28 | 8
Cc1ccc(CN(CC(=O)NCCc2ccccc2)C(=O)CCCC(=O)Nc2cc(C)on2)cc1 | -3 | 19 | -2 | -7 | 2 | 2
COc1ccc(S(=O)(=O)NCc2cccs2)cc1 | -2 | 19 | 2 | 2 | 0 | 17
Cc1cc(NC(=O)CSc2ccccn2)no1 | 5 | 6 | -3 | -9 | -3 | 16
CCOC(=O)[C@H]1O[C@@H]1C(=O)N[C@@H](CC(C)C)C(=O)NCCC(C)C | -3 | 9 | 3 | 86* | 4 | 20
COc1cc(C(=O)O/N=C2\C=CC(=O)C(C)=C2)cc(OC)c1OC | 0 | 34 | 26 | 98* | 42 | 15
O=C(CNc1n[nH]c(=O)[nH]c1=O)N/N=C/C1CC=CCC1 (stereo not drawn) | 0 | 8 | 3 | 6 | -17 | 24
O=C(CCN1C(=O)/C(=C/c2ccccc2)SC1=S)Nc1ccccn1 | 8 | 13 | 8 | 0 | 4 | 28
O=C(Nc1cccc2c1CCCC2)c1ccccc1Br | -2 | 4 | 1 | -5 | 16 | 49
COc1ccc(C2NN=C(c3ccc(C)cc3)S2)cc1OC (stereo not drawn) | 5 | 9 | 17 | -13 | 36 | 28
CCN(CC)S(=O)(=O)c1cccc(-c2nnc(SCCCC(=O)c3ccccc3)o2)c1 | 7 | 15 | -2 | -1 | 1 | 4
Cc1ccc(OCCOCCN(C)C)c(Cl)c1 | -6 | 17 | -5 | -9 | -12 | -10
